From PubChem BioAssay
Compounds with a hit are over-represented: about 1.8% of the library has one in this group of screens.
NPY2 pot ag – potentiators or agonists of human neuropeptide Y receptor Y2; P49146; cells expressing NPY-Y2, potentiator/agonist read-out; activation, % at 3.6 µM; actives 0.45% (n = 220,000); AID 1359; in the data active = activation above about 27%;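 also: cells stimulated with NPY near EC25 plus isoproterenol at EC100; 0% = vehicle plus submaximal agonist and 100% = vehicle plus saturating agonist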
Target sequence (P49146 whole entry, looked up): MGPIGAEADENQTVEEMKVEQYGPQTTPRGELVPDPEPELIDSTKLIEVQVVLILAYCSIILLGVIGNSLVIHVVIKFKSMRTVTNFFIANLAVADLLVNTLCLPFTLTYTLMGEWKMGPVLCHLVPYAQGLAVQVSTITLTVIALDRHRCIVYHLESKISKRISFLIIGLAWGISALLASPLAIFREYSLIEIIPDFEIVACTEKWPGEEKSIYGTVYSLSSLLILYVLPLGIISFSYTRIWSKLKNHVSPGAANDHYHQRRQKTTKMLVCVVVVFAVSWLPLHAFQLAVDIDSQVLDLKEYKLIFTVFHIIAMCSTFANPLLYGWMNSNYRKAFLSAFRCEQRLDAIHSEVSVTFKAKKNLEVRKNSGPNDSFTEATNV
NPY1 pot ag – potentiators or agonists of human neuropeptide Y receptor Y1. NPY-Y1 expressing cells, potentiator/agonist activation. activation, % at 3.6 µM. P25929. actives 0.37% (n = 220,000). AID 1304; in the data active = activation above about 33%, passing the limit was not always enough;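 also: cells stimulated with NPY at EC10 then isoproterenol at EC100; 0% = low agonist plus stimulus and 100% = saturating agonist plus stimulus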
NPY Y2 blocker – NPY-Y2 (human) receptor antagonism. actives 0.99% (n = 140,000). inhibition, % at 2.7 µM. AID 793. P49146. NPY-Y2 expressing cells, antagonist mode;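 also: 0% = vehicle with agonist challenge and 100% = reference antagonist with challenge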
NPY Y1 blocker – blocks the human neuropeptide Y Y1 receptor; actives 1% (n = 200,000); inhibition, % at 3.6 µM; HEK293-CNG Y1 cells, membrane potential fluorescence; NPY at EC95, then isoproterenol;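 active = inhibition above the campaign mean inhibition of all tested compounds plus 3 SD, cut at about 20% in these data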;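 also: 0% = DMSO wells given NPY plus isoproterenol and 100% = isoproterenol alone without NPY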
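Assay system: HEK293 Y1/CNG channel cell line; Doses: single compound dose of 3.6 µM, 0.4% DMSO; Timing: dye 3 h, compound 60 min room temperature, stimulation 45 min; Technique: Membrane-potential fluorescent dye readout; Measure: % inhibition of NPY effect.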
NPY-Y1 ant conf – confirmation of human neuropeptide Y receptor Y1 antagonists; shares compounds with NPY Y1 blocker; HEK293-CNG NPY-Y1, membrane potential fluorescence, cAMP; NPY challenge against isoproterenol-raised cAMP; inhibition, % at 3.6 µM; actives 21% (n = 1,200); AID 1254; in the data active = inhibition above about 20%;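 also: 0% = vehicle with agonist plus stimulus and 100% = stimulus alone without agonist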
NPY2 antag ctr – antagonizes human NPY-Y2, counter-screen to NPY-Y1 antagonists; shares compounds with NPY Y1 blocker; HEK293 NPY-Y2 CNG membrane potential fluorescence, antagonism; cells given NPY, then isoproterenol; inhibition, % at 3.6 µM; actives 28% (n = 1,200); AID 1255;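 also: 0% = DMSO with agonist challenge and 100% = reference antagonist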
The depositor's hits bear a star; . = not tested or not shown; ! = not confirmed by another sample. Rule as the data show it, unless noted: active = inhibition above about 17%; inactive = the rest.

SMILES	NPY2 pot ag	NPY1 pot ag	NPY Y2 blocker	NPY Y1 blocker	NPY-Y1 ant conf	NPY2 antag ctr
CCn1nnc2c(=O)oc3ccccc3c21	-5	18	.	-5	.	.
Cc1cc(Br)ccc1OCCCCNC(C)(C)C	3	-12	6	-2	.	.
COc1cc(-c2noc(-c3ccccc3C(=O)NCc3ccco3)n2)cc(OC)c1OC	-7	-25	3	25*	6	5
COc1ccc(C(=O)Oc2cccc(/C=N/NC(N)=S)c2)cc1	-2	7	3	1	.	.
COc1cc(C2=NOC(C(=O)NCc3ccc(F)cc3)C2)cc(OC)c1OC (centres undefined)	-23	-26	5	16	.	.
CC1(C)CC(N2CCCC2)=CC(=[N+]2CCCCCC2)C1	3	-25	.	26*	23*	12
CCCCCCCCCC[n+]1cccc2c3ccccc3ccc21	-6	-11	.	50*	48*	37*
O=C(NC1CCCCC1)C(c1ccc2ncccc2c1)N(Cc1cccs1)C(=O)c1cccs1 (centres undefined)	3	-10	3	32*	5	6
CC1CCc2cc(F)ccc2N1C(=O)CSc1nnc2c(n1)[nH]c1ccccc12 (centres undefined)	-8	-3	2	0	.	.
CN(Cc1ccccc1)CC(O)COc1ccc(CNCc2ccc(Cl)s2)cc1 (centres undefined)	-24	-34	.	29*	20*	30*
COc1ccccc1CNC(=O)C1CC(c2ccccc2[N+](=O)[O-])=NO1 (centres undefined)	-2	-18	5	4	.	.
COc1cc2c(cc1NC(=O)c1cccnc1)CCCC2	6	-13	0	-6	.	.
CCOC(=O)c1c(C)n(-c2ccc(C)cc2)c2ccc(OCC(O)CN3CCN(C)CC3)cc12 (centres undefined)	-47	-57	.	47*	25*	47*
Cc1cc(NC(=O)CC2CCCC2)n(-c2nc3ccccc3[nH]2)n1	-7	-24	17	21*	17	8
CC(C)CC(NC(=O)OC(C)(C)C)c1cn([C@@H](Cc2ccc(O)cc2)C(=O)N2CCN(C(=O)OC(C)(C)C)CC2)nn1 (some centres undefined)	-23	11	.	-2	.	.
Cc1ccc(Cc2cnc(NC(=O)/C(C#N)=C/c3ccc(-c4ccccc4[N+](=O)[O-])o3)s2)cc1	-19	-24	15	27*	50*	46*
O=C(CCCCn1c(=O)[nH]c2ccccc2c1=O)N1CCN(c2cccc(C(F)(F)F)c2)CC1	4	-56	2	21*	3	3
COC(=O)c1sc2ccccc2c1-n1cccc1C(=O)C(=O)Nc1ccc(OC)cc1	-9	9	1	7	.	.
CCOC(=O)NC(=O)C(=CNc1ccc(C)cc1)C(=O)NC(=O)OCC	9	1	2	-3	.	.
CCOC(=O)N1CCN(CC(O)COCc2ccc(OC)c(OC)c2)CC1 (centres undefined)	-10	-34	1	-2	.	.
CCCCCCC(=O)Nc1nc(C)c(-c2csc(Nc3ccccc3OC)n2)s1	3	5	12	32*	10	6
CCOC(=O)CSc1nc(C(C)C)nc2sc(C)c(C)c12	-36	-43	.	23*	39*	41*
COc1ccc(N=c2oc3cc(O)ccc3cc2C(=O)NCC2CCCO2)cc1 (centres undefined)	-9	-17	17	33*	11	6
COc1ccc(NS(=O)(=O)c2cccc(NC(=O)c3ccc(Cl)nc3)c2)cc1	14	-21	.	16	.	.
COc1ccc(CN2C(=O)c3ccccc3C2C(=O)NCC2CCCO2)c(OC)c1 (centres undefined)	-6	-13	1	5	.	.
SMILES	NPY2 pot ag	NPY1 pot ag	NPY Y2 blocker	NPY Y1 blocker	NPY-Y1 ant conf	NPY2 antag ctr
CC(C)c1nn2c(N)c(/C=C3\C=Nc4ccccc43)c(=O)nc2s1	11	9	.	.	.	.
Cc1nc2ccc(S(=O)(=O)N(C)CC(=O)Nc3ccccc3F)cc2s1	1	11	.	-4	.	.
CN1CCCN(Cc2nc(-c3ccc(Cl)cc3)no2)CC1	-10	-20	.	-2	.	.
CC/C(=N\NC(=O)c1cc(C)nc2ccccc12)c1ccc(C)s1	10	22	2	-1	.	.
O=C(NCCN1CCOCC1)c1cc(-c2ccco2)on1	5	4	6	21*	-1	0
Cc1cc(=O)n2c(C(=O)Nc3ccc(C(=O)OC(C)C)cc3)c(C(=O)Nc3ccccc3)sc2n1	-48	-136	.	25*	35*	29*
COc1ccc(/C=C/C(=O)c2ccc(O)cc2)cc1COc1ccc(F)cc1	1	7	-2	-6	.	.
CCOc1ccccc1NC(=O)CSc1nnc(-c2ccccc2Cl)n1Cc1ccco1	5	3	8	0	.	.
COC(=O)c1c(NC(=O)CN2CCCC(C)C2)c2c(C)cccc2n1C (centres undefined)	-17	-16	13	32*	6	4
CCCNc1nc(N2CCCC2)nc(N2CCCC2)n1	8	-1	.	30*	13	11
Cn1ccnc1C1CCCCN1Cc1nc(-c2ccc3c(c2)OCO3)no1 (centres undefined)	-18	-21	.	42*	27*	10
CN1CCN(C(=S)c2cn(Cc3ccc(Br)cc3)c3ccccc23)CC1	-19	-14	.	11	.	.
O=C1C(=O)c2ccc(-c3ccccc3)cc2-c2ccccc21	3	-1	-1	-1	.	.
c1ccc(-c2nn[nH]n2)nc1	1	-4	.	.	.	.
CS(=O)(=O)CCC(C(=O)OCc1ccc(Cl)cc1)N1C(=O)c2ccccc2C1=O (centres undefined)	5	8	0	6	.	.
CN(C(=O)CN(c1ccccc1)S(=O)(=O)c1ccc(F)cc1)C1CCS(=O)(=O)C1 (centres undefined)	-34	5	.	.	.	.
CC(C)(C)c1ccc(CN2N=C(/C=C/c3ccccc3)CCC2=O)cc1	-21	-23	.	25*	19	17
CCCCCCCC[n+]1cccc2c3ccccc3ccc21	-6	-18	.	51*	43*	26*
COc1cc(C2C(C#N)=C(N)Oc3cc4c(cc32)OCO4)cc(OC)c1OC (centres undefined)	-26	-1	.	22*	5	13
Fc1ccc(-c2nn3c(C4COc5ccccc5O4)nnc3s2)cc1 (centres undefined)	-11	-58	4	21*	11	11
CCCCCSc1nnc(-c2ccccc2NC(C)=O)c(=O)[nH]1	-16	-4	.	-2	.	.
CC1=CC(C)C2COC(c3ccc[n+](C)c3)C1C2C (centres undefined)	12	-34	2	4	.	.
O=C1CCc2cc(OCCCCc3nnnn3C3CCCCC3)ccc2N1	-21	-70	7	43*!	26*	46*
Cc1cccc(C)c1NC(=S)NC(C)(C)CO	8	-5	.	.	.	.
CC1CN(C(=O)COC(=O)c2nn(-c3ccccc3)c(=O)c3ccccc23)CC(C)O1 (centres undefined)	5	6	.	-2	.	.
C=CCNCC(=O)N1N=C(c2ccc3ccccc3c2)CC1c1ccc(OC)cc1 (centres undefined)	-35	-37	.	32*	32*	50*
O=c1c2ccccc2nc(SCCN2CCOCC2)n1CCc1ccccc1	-15	-16	.	7	.	.
